Tests used:
[1] = molecular target: T1, Prostaglandin G/H synthase 2 (Homo sapiens) (UniProt P35354); assay: Inhibition of human recombinant COX2 expressed in Sf9 cells at 10 ug/mL
T1 sequence (whole entry): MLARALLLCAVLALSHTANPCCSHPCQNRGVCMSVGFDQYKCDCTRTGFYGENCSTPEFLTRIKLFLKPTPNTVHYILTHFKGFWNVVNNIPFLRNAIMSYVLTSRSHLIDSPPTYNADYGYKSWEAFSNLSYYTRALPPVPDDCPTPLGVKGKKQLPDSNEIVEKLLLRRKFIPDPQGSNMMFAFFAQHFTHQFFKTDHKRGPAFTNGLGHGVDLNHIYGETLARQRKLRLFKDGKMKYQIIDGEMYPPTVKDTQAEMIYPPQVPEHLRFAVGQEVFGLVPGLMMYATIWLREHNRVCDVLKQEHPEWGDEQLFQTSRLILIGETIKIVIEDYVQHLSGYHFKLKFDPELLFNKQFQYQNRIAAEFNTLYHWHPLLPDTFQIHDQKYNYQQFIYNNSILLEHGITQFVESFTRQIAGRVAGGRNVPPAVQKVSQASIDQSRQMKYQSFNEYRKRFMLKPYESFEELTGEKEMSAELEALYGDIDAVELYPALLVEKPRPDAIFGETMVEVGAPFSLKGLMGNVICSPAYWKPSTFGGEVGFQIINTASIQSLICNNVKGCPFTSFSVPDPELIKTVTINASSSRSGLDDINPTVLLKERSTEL
In short: (§1)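 Enzyme: human recombinant COX-2 produced in Sf9 cells, assayed by a previously published procedure. Each compound was run in triplicate at three log-spaced levels (10, 100 and 1000 μg/mL). Inhibition of enzyme activity is the read-out.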

[2] = molecular target: T1, Prostaglandin G/H synthase 2 (Homo sapiens); assay: Inhibition of human recombinant COX2 expressed in Sf9 cells at 100 ug/mL; in short: as §1
[3] = molecular target: T1, Prostaglandin G/H synthase 2 (Homo sapiens); assay: Inhibition of human recombinant COX2 expressed in Sf9 cells at 1000 ug/mL; in short: as §1

Row | inhibition [1] | inhibition [2] | inhibition [3] | Structure (SMILES)
1 | 2% | 44% | 95% | Oc1cc(O)c2c(c1)O[C@@]1(c3ccc(O)c(O)c3)Oc3cc(O)c4c(c3[C@@H]2[C@H]1O)O[C@H](c1ccc(O)c(O)c1)[C@H](O)[C@H]4c1c(O)cc(O)c2c1O[C@H](c1ccc(O)c(O)c1)[C@@H](O)C2 (mixture of isomers)
2 | 19% | 27% | 86% | Oc1cc(O)c2c(c1)O[C@@]1(c3ccc(O)c(O)c3)Oc3cc(O)c4c(c3[C@@H]2[C@H]1O)O[C@H](c1ccc(O)c(O)c1)[C@H](O)[C@H]4c1c(O)cc(O)c2c1O[C@H](c1ccc(O)c(O)c1)[C@H](O)C2 (mixture of isomers)
3 | 38% | 52% | 97% | Oc1cc(O)c2c(c1)O[C@H](c1ccc(O)c(O)c1)[C@H](O)[C@H]2c1c(O)c2c(c3c1O[C@]1(c4ccc(O)c(O)c4)Oc4cc(O)cc(O)c4[C@H]3[C@H]1O)O[C@H](c1ccc(O)c(O)c1)[C@H](O)[C@H]2c1c(O)cc(O)c2c1O[C@H](c1ccc(O)c(O)c1)[C@@H](O)C2 (mixture of isomers)
4 | 14% | 86% | 94% | Oc1cc(O)c2c(c1)O[C@H](c1ccc(O)c(O)c1)[C@H](O)[C@H]2c1c(O)c2c(c3c1O[C@]1(c4ccc(O)c(O)c4)Oc4cc(O)cc(O)c4[C@H]3[C@H]1O)O[C@H](c1ccc(O)c(O)c1)[C@H](O)[C@H]2c1c(O)cc(O)c2c1O[C@H](c1ccc(O)c(O)c1)[C@H](O)C2 (mixture of isomers)

Reference: ChEMBL document CHEMBL1821578, “Bioactive A-type proanthocyanidins from Cinnamomum cassia” (J Nat Prod, 2011)
